Laboratory results published in PMC4604364 (Antimicrobial Agents and Chemotherapy, 2015).
In brackets after ≈: the same amount, converted by molar mass.

Legend:
[1] = Pharmacokinetics in nonhuman primates; assay type: in vivo, Cynomolgus monkeys; details: for AUC / Cmax / Tmax / half-life / bioavailability: cynomolgus monkey, plasma
Outline: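 Cynomolgus monkeys were dosed intravenously (infusion ending at 0.25 h) or orally. Plasma was sampled predose and at 0.25, 0.5, 1, 3, 5, 7, 16 and 24 h. Protein was precipitated with acetonitrile containing 0.1% formic acid, then centrifuged. The supernatant was dried, reconstituted in methanol-water (1:1) and quantified by LC-MS/MS. PK parameters came from noncompartmental analysis.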

[2] = system: E. faecalis JH2-2(pMV158) (tetracycline efflux, Tet L); assay: Microdilution MIC, E. faecalis Tet L; assay type: cell-based; details: Enterococcus faecalis, read-out: MIC, E. faecalis Tet L
[3] = system: E. faecalis JH2-2(pAM211) (ribosome protection, Tet M); assay: Microdilution MIC, E. faecalis Tet M; assay type: cell-based; details: Enterococcus faecalis, read-out: MIC, E. faecalis Tet M
[4] = system: S. aureus MRSA 5 (MRSA, ribosome protection, Tet M); assay: Microdilution MIC, S. aureus Tet M; assay type: cell-based; details: Staphylococcus aureus, read-out: MIC, S. aureus Tet M
[5] = system: E. faecalis JH2-2 (wild type, tetracycline susceptible); assay: Microdilution MIC, E. faecalis wild type; assay type: cell-based; details: Enterococcus faecalis, read-out: MIC, E. faecalis wild type
[6] = system: E. faecium 494 (Tet M plus Tet L); assay: Microdilution MIC, E. faecium Tet M + L; assay type: cell-based; details: Enterococcus faecium, read-out: MIC, E. faecium Tet M + L
[7] = system: S. aureus RN4250 (tetracycline efflux, Tet K); assay: Microdilution MIC, S. aureus Tet K; assay type: cell-based; details: Staphylococcus aureus, read-out: MIC, S. aureus Tet K
[8] = system: S. pneumoniae 157E (wild type, tetracycline susceptible); assay: Microdilution MIC, S. pneumoniae wild type; assay type: cell-based; details: Streptococcus pneumoniae, read-out: MIC, S. pneumoniae wild type
S. aureus MRSA 5 (Tet M) [9] = assay: S. aureus MRSA 5 thigh wound infection model in mice; assay type: in vivo; details: 24 h after single subcutaneous injection of 20 mg/kg
[10] = system: S. pneumoniae ATCC 700905 (ribosome protection, Tet M); assay: Microdilution MIC, S. pneumoniae Tet M; assay type: cell-based; details: Streptococcus pneumoniae, ATCC700905, read-out: MIC, S. pneumoniae Tet M
[11] = system: S. aureus RN450 (wild type, tetracycline susceptible); assay: Microdilution MIC, S. aureus wild type; assay type: cell-based; details: Staphylococcus aureus, read-out: MIC, S. aureus wild type
S. aureus MRSA 5 (Tet M) [12] = assay: Serum MIC, S. aureus MRSA 5; assay type: cell-based; details: Staphylococcus aureus, read-out: S. aureus MRSA 5 (Tet M) serum MIC, None
[13] = system: Gram-positive screening panel organisms (S. aureus, Enterococcus spp., S. pneumoniae); assay: MIC ranges over the Gram-positive screening panel; assay type: cell-based; details: read-out: MIC range against resistant organisms

| Compound | AUC ([1]; iv, 5 mg/kg) [ng·h/mL] | Cmax ([1]; iv, 5 mg/kg) [ng/mL] | Tmax ([1]; iv, 5 mg/kg) [h] | half-life ([1]; iv, 5 mg/kg) [h] | AUC ([1]; po, 5 mg/kg) [ng·h/mL] | Cmax ([1]; po, 5 mg/kg) [ng/mL] | Tmax ([1]; po, 5 mg/kg) [h] | bioavailability ([1]; po, 5 mg/kg) [%] | half-life ([1]; po, 5 mg/kg) [h] | MIC [2] [µg/mL] | MIC [3] [µg/mL] | MIC [4] [µg/mL] | MIC [5] [µg/mL] | MIC [6] [µg/mL] | MIC [7] [µg/mL] | MIC [8] [µg/mL] | reduction of colony count relative to untreated control animals (S. aureus MRSA 5 (Tet M) [9]) [log10] | MIC [10] [µg/mL] | MIC [11] [µg/mL] | MIC (S. aureus MRSA 5 (Tet M) [12]) [µg/mL] | further results |
| --- | --- | --- | --- | --- | --- | --- | --- | --- | --- | --- | --- | --- | --- | --- | --- | --- | --- | --- | --- | --- | --- |
| CN(C)c1ccc(O)c2c1C[C@H]1C[C@H]3[C@H](N(C)C)C(O)=C(C(N)=O)C(=O)[C@@]3(O)C(O)=C1C2=O [Minocycline, minocycline] | 27600 | 14800 | 0.1 | 10.4 | 22100 | 2200 | 3 | 80 | 7 | 0.5 (≈ 1.09 µM) | 16 (≈ 35 µM) | 2 (≈ 4.37 µM) | 0.5 (≈ 1.09 µM) | 16 | 0.5 (≈ 1.09 µM) | < 0.06 | 0.98 | 8 (≈ 17.5 µM) | 0.25 (≈ 0.546 µM) | 2 (≈ 4.37 µM) | – |
| CN(C)c1cc(NC(=O)CNC(C)(C)C)c(O)c2c1C[C@H]1C[C@H]3[C@H](N(C)C)C(O)=C(C(N)=O)C(=O)[C@@]3(O)C(O)=C1C2=O [Tigecycline, tigecycline] | 16300 | 23200 | 0.2 | 10.9 | 500 | 40 | 4 | 3.1 | 3.4 | 0.5 (≈ 0.854 µM) | 0.5 (≈ 0.854 µM) | 0.25 (≈ 0.427 µM) | 0.5 (≈ 0.854 µM) | 0.5 | 0.5 (≈ 0.854 µM) | < 0.06 | – | < 0.06 | 0.25 (≈ 0.427 µM) | 0.25 (≈ 0.427 µM) | – |
| CN(C)c1cc(CNCC(C)(C)C)c(O)c2c1C[C@H]1C[C@H]3[C@H](N(C)C)C(O)=C(C(N)=O)C(=O)[C@@]3(O)C(O)=C1C2=O [Compound 27, 9-neopentylaminomethylminocycline] | – | – | – | – | 5300 | 410 | 2.3 | 31 | 11.1 | 0.5 (≈ 0.898 µM) | 0.5 (≈ 0.898 µM) | 0.25 (≈ 0.449 µM) | 0.25 (≈ 0.449 µM) | 0.5 | 0.25 (≈ 0.449 µM) | < 0.06 | 2.49 to 3.11 | < 0.06 | 0.25 (≈ 0.449 µM) | 0.25 (≈ 0.449 µM) | tolerability after intravenous infusion ([1]; Cynomolgus monkeys): well tolerated; AUC ([1]; iv, 2.6 mg/kg): 9000 ng·h/mL; Cmax ([1]; iv, 2.6 mg/kg): 1880 ng/mL; Tmax ([1]; iv, 2.6 mg/kg): 0.2 h; half-life ([1]; iv, 2.6 mg/kg): 14.4 h; oral plasma exposure relative to tigecycline ([1]; oral administration, monkeys): 10 fold; MIC [13]: 0.06 to 0.5 µg/mL (≈ 0.108 to 0.898 µM) |
| CN(C)[C@@H]1C(O)=C(C(N)=O)C(=O)[C@@]2(O)C(O)=C3C(=O)c4c(O)cccc4[C@@](C)(O)[C@H]3C[C@@H]12 [Tetracycline, tetracycline] | – | – | – | – | – | – | – | – | – | 64 (≈ 144 µM) | > 64 | 32 (≈ 72 µM) | 0.25 (≈ 0.563 µM) | > 64 | > 64 | < 0.06 | – | 32 (≈ 72 µM) | < 0.06 | – | – |
| CN[C@H](CC(C)C)C(=O)N[C@H]1C(=O)N[C@@H](CC(N)=O)C(=O)N[C@H]2C(=O)N[C@H]3C(=O)N[C@H](C(=O)N[C@H](C(=O)O)c4cc(O)cc(O)c4-c4cc3ccc4O)[C@H](O)c3ccc(c(Cl)c3)Oc3cc2cc(c3O[C@@H]2O[C@H](CO)[C@@H](O)[C@H](O)[C@H]2O[C@H]2C[C@](C)(N)[C@H](O)[C@H](C)O2)Oc2ccc(cc2Cl)[C@H]1O [Vancomycin] | – | – | – | – | – | – | – | – | – | 1 (≈ 0.69 µM) | 1 (≈ 0.69 µM) | 0.5 (≈ 0.345 µM) | 1 (≈ 0.69 µM) | > 64 | 0.25 (≈ 0.173 µM) | 0.25 (≈ 0.173 µM) | – | 0.25 (≈ 0.173 µM) | 0.5 (≈ 0.345 µM) | 0.5 (≈ 0.345 µM) | – |
